Among the data in ChEMBL document CHEMBL4433213, “Investigation on 2',3'-O-Substituted ATP Derivatives and Analogs as Novel P2X3 Receptor Antagonists” (ACS Med Chem Lett, 2019) are inhibition, IC50 and Ratio IC50 values, retold here.

The target of assay [1] is T1, P2X purinoceptor 1 (Homo sapiens) (UniProt P51575).
T1 sequence (whole entry): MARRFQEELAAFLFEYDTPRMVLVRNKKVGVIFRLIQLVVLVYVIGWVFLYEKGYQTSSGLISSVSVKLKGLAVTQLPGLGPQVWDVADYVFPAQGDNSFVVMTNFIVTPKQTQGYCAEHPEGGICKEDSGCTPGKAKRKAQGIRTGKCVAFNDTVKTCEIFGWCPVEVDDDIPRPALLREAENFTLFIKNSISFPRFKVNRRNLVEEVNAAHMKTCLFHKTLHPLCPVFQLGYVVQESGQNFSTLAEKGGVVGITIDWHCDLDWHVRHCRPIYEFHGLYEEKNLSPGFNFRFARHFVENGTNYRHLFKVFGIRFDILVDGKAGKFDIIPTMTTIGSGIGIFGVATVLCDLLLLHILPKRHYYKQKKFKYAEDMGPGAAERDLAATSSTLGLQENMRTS
Nature of the assay: Antagonist activity at human P2X1R transfected in human 1321N1 cells assessed as inhibition of ATP-induced calcium influx relative to control. Format: cell-based. To be noted: concentration not given here. A digest of the protocol: (§1)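 1321N1 astrocytoma cells stably expressing human P2X1, P2X2, P2X3 or P2X4 receptor. Calcium influx was induced by ATP at the EC80 for each subtype. Results are given as IC50 (μM) or % inhibition at the indicated concentration.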

For assay [2], the target named is T2, P2X purinoceptor 3 (Homo sapiens, UniProt P56373).
T2 sequence (P56373 whole entry): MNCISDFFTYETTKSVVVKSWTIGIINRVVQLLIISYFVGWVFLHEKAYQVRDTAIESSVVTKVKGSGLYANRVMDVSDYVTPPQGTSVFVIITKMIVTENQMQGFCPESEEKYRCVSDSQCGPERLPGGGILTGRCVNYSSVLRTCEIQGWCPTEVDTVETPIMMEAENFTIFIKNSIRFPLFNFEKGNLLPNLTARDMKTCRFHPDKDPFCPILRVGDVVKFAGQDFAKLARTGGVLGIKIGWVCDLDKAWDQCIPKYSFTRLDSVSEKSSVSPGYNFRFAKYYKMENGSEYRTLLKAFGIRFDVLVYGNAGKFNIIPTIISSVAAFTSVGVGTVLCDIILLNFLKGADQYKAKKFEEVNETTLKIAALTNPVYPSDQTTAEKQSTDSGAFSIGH
Kind of assay: Antagonist activity at human P2X3R transfected in human 1321N1 cells assessed as inhibition of ATP-induced calcium influx. Type of assay: cell-based. A digest of the protocol: as §1

Assay [3] addresses T3, P2X purinoceptor 4 (Homo sapiens) (UniProt Q99571).
T3 sequence (whole entry): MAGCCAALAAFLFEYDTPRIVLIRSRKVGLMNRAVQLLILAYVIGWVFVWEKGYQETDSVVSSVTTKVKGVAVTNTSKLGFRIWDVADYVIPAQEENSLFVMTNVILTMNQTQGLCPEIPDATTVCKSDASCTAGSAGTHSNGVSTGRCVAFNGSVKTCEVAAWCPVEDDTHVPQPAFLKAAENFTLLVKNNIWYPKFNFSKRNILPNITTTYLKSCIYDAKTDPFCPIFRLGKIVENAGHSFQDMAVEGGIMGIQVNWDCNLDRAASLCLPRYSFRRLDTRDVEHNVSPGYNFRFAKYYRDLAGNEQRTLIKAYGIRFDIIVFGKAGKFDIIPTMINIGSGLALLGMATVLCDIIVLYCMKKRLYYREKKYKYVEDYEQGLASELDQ
Kind of assay: Antagonist activity at human P2X4R transfected in human 1321N1 cells assessed as inhibition of ATP-induced calcium influx relative to control. Format: cell-based. Particulars: concentration not given here. A digest of the protocol: as §1

Assay [4] addresses T4, P2X purinoceptor 7 (Homo sapiens, UniProt Q99572).
T4 sequence (Q99572 whole entry): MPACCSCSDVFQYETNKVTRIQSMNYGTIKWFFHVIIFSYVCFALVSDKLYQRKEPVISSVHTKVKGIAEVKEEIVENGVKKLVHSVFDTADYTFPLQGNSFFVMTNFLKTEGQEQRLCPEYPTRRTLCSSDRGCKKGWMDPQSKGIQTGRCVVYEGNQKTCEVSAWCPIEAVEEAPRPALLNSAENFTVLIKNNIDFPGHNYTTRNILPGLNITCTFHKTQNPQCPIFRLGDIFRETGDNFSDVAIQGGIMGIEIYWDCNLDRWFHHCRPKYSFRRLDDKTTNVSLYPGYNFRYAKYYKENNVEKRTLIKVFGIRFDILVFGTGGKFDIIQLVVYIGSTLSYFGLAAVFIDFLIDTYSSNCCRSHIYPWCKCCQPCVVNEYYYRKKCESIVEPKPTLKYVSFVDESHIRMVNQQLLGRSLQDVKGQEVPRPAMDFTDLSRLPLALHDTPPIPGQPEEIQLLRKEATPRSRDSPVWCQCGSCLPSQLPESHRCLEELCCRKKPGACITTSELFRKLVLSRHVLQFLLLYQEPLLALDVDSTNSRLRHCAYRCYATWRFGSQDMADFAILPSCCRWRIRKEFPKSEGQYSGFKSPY
Kind of assay: Antagonist activity at human P2X7R transfected in human 1321N1 cells assessed as inhibition of Bz-ATP-induced calcium influx. Type of assay: cell-based.

The species entered for assay [5] is Mus musculus. Kind of assay: Antagonist activity at GABAA receptor in mouse TG sensory neurons assesed as inhibition of GABAA receptor agonist GABA-evoked currents at 1 uM pre-applied before GABA addition. A digest of the protocol: (§2)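 In mouse trigeminal sensory neurons, test compound was preapplied at 1 μM, then 10 μM GABA (GABAA) or 10 μM 5-HT (5-HT3) was applied. Current amplitudes were normalized to the control current evoked by the same agonist alone. N = 5 cells.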

For assay [6], the target named is T5, 5-hydroxytryptamine receptor 3A (Mus musculus) (UniProt P23979).
T5 sequence (whole entry): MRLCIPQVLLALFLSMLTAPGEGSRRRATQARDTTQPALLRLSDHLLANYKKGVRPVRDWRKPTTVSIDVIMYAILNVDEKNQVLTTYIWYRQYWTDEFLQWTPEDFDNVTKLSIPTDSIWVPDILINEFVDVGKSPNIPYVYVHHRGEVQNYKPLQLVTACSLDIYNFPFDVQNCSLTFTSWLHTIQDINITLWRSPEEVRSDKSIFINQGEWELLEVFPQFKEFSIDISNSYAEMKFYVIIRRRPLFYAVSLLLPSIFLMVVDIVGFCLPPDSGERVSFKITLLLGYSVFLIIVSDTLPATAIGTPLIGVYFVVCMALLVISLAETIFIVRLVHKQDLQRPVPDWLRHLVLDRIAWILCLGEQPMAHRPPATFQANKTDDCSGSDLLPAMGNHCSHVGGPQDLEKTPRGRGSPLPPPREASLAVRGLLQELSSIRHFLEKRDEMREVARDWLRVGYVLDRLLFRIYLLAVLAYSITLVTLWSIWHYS
Kind of assay: Antagonist activity at 5-HT3 receptor in mouse TG sensory neurons assessed as inhibition of 5-HT3 receptor agonist 5-HT-evoked currents at 1 uM pre-applied before 5-HT addition. A digest of the protocol: as §2

The species named for assay [7] is Homo sapiens. Nature of the assay: Selectivity ratio of IC50 for human P2X1R transfected in human […] 1321N1 cells to IC50 for human transfected in human 1321N1 cells. Type of assay: cell-based.

Calls of active or inactive are those of the source. The rule behind the calls is not given here. Where only a bound is given, the exact number is not on record here.

What is called inhibition is the drop in the measured response relative to a control, in per cent. The IC50 is the point on the concentration scale where inhibition reaches its midpoint. `Nc1ncnc2c1ncn2[C@@H]1O[C@H](COP(=O)(O)OP(=O)(O)OP(=O)(O)O)[C@H]2OCO[C@H]21`: the inhibition in assay [1] worked out at 1%; in assay [3], 12%. Besides, the IC50 in assay [2] and in assay [4] was greater than 100 µM in each case.

Regarding `Nc1ncnc2c1ncn2[C@@H]1O[C@H](COP(=O)(O)CP(=O)(O)OP(=O)(O)O)[C@H]2OC3(CCCCC3)O[C@H]21`, the inhibition in assay [1] was -1%. The half-inhibitory concentration (IC50) in assay [2] was 17.5 µM; in assay [4] it was greater than 100 µM. Besides, the inhibition entry in assay [5] and in assay [6] was “inactive” throughout.

With `CC1(C)O[C@@H]2[C@H](O1)[C@@H](COP(=O)(O)OP(=O)(O)OP(=O)(O)O)O[C@H]2n1cnc2c(N)ncnc21`, the half-inhibitory concentration (IC50) in assay [2] is 4.11 µM; in assay [4], greater than 100 µM. The inhibition entry in assay [5] and in assay [6] was “inactive” throughout. In addition, in assay [7], the Ratio IC50 is 10.
